The species named for one data set is Homo sapiens. The data set is described as follows: Half life in human. It counts as ADME, organism-based. The note with it: in vivo.
Data set [1] deals with Sus scrofa. Description: Clearance in Gottingen mini pig at 2 nmol/kg, iv. It counts as ADME, organism-based. Conditions: in vivo; call rule not given here. The essentials:
(§1)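 Göttingen mini-pigs received a single i.v. or s.c. dose, sized to individual body weight. Twelve blood samples were taken up to 288 h into ice-cooled EDTA tubes, then centrifuged at 4 °C. Plasma was frozen until GLP-1 analogue was measured by ELISA or LC/MS. Cl, Vz, T1/2, Tmax, MRT and F came from noncompartmental analysis.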

Data set [2] relates to Sus scrofa. Description: Apparent volume of distribution in Gottingen mini pig at 2 nmol/kg, iv. The class given is ADME, organism-based. The note with it: in vivo. The essentials: as §1
Data set [3] concerns Sus scrofa. Description: Half life in Gottingen mini pig at 2 nmol/kg, iv. The class given is ADME, organism-based. The note with it: in vivo. In outline:
as §1

The test system of data set [4] is Sus scrofa. Description: Tmax in Gottingen mini pig at 2 nmol/kg, sc. The class given is ADME, organism-based. Conditions: in vivo. In outline:
as §1

In data set [5] the test system is Sus scrofa. Description: Mean residence time in Gottingen mini pig at 2 nmol/kg, sc. It counts as ADME, organism-based. Conditions: in vivo. The essentials:
as §1

Data set [6] concerns Sus scrofa. Description: Bioavailability in Gottingen mini pig at 2 nmol/kg, sc. It counts as ADME, organism-based. The note with it: in vivo. The essentials: as §1
The target of the next data set is Mus musculus. The data set is described as follows: Antihyperglycaemic activity in sc dosed db/db mouse assessed as reduction of blood glucose level up to 48 hrs by glucose oxidase method. The class given is functional, organism-based. The essentials: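 Male db/db mice (10–12 weeks old, blood glucose above 10 mM), group-housed, fed chow and acidified water ad libitum. Doses of 0.3–100 nmol/kg were given s.c. at 6 mL/kg in 50 mM phosphate with 0.05% Tween 80, pH 8. Tail-tip capillary blood glucose was measured by glucose oxidase at 0, 1, 2, 3, 6, 24 and 48 h. […] Values are mean ± SEM.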

The target in a further data set is Albumin (Homo sapiens, UniProt P02768). The data set is described as follows: Binding affinity to human serum albumin at 100 uM by analytical ultracentrifugation analysis relative to liraglutide. The class given is ADME. Conditions: isolated protein. In outline: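 Sedimentation-velocity analytical ultracentrifugation of 100 μM analogue with 10 μM purified monomeric HSA in PBS, pH 7.4, at 20 °C and 40 000 rpm, read at 250 nm. Free fraction Φ = c_free/(c_tot − c_HSA). Three experiments were averaged, with SD.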

Data set [7] is described as follows: Clearance in Gottingen mini pig at 0.5 nmol/kg, iv. The class given is ADME, organism-based, Sus scrofa. Conditions: Gottingen minipig, in vivo. In outline:
as §1

A short description of data set [8]: Apparent volume of distribution in Gottingen mini pig at 0.5 nmol/kg, iv. The class given is ADME, organism-based, Sus scrofa. The note with it: Gottingen minipig, in vivo, read-out: Vz. In outline:
as §1

Data set [9] can be described thus: Half life in Gottingen mini pig at 0.5 nmol/kg, iv. It counts as ADME, organism-based, Sus scrofa. Conditions: Gottingen minipig, in vivo. In outline: as §1
Data set [10] can be described thus: Mean residence time in Gottingen mini pig at 1 nmol/kg, sc. It counts as ADME, organism-based, Sus scrofa. The note with it: Gottingen minipig, in vivo. The essentials: as §1
Data set [11] is described as follows: Bioavailability in Gottingen mini pig at 1 nmol/kg, sc. It counts as ADME, organism-based, Sus scrofa. Conditions: Gottingen minipig, in vivo. The essentials:
as §1

What is called Tmax is the time at which the peak concentration occurs. As usually defined, the MRT is the average time that molecules of a dose stay in the body. As usually defined, the clearance is the volume of plasma or blood freed of the substance per unit of time. A lower clearance goes with a low capacity for elimination. For orientation: half-life means how long it takes for the measured level to halve. Lower therefore signals rapid decline. By bioavailability is commonly meant dose-corrected exposure relative to a reference, in per cent. Read a low bioavailability as little systemic uptake.

Sequence of Albumin (P02768 whole entry): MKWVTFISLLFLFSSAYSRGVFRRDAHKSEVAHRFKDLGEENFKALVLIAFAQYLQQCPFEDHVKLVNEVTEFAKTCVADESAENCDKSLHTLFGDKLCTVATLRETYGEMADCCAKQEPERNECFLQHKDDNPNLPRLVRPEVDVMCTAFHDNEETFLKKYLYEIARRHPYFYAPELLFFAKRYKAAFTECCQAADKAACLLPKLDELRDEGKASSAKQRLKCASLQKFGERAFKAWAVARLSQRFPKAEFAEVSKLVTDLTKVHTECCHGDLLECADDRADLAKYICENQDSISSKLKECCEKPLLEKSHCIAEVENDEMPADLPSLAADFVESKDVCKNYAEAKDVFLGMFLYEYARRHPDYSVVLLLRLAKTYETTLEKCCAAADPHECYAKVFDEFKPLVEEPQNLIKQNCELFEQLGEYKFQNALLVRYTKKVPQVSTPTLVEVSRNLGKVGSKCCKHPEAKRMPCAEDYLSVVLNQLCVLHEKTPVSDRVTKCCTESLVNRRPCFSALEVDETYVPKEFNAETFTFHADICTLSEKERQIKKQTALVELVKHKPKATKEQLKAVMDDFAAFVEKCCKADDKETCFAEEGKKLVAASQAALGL

SEMAGLUTIDE: the t1/2 in the data set listed under Homo sapiens was determined as 165 h; with Sus scrofa [3] it was 46.1 h. This compound also displayed a CL in the data set with Sus scrofa [1] of 1.6 mL/h/kg. Also, the Vz in the data set on Sus scrofa [2] worked out at 0.1019 L/kg. Also, the Tmax in the data set on Sus scrofa [4] stood at 12 h. This compound also gave a mean residence time (MRT) with Sus scrofa [5] of 63.6 h. The compound further came in with a F in the data set on Sus scrofa [6] of 94%. The EC50 on Mus musculus was < 2 nmol/kg.

Regarding `CC[C@H](C)[C@H](NC(=O)[C@H](Cc1ccccc1)NC(=O)[C@H](CCC(=O)O)NC(=O)[C@H](CCCCNC(=O)COCCOCCNC(=O)COCCOCCNC(=O)CC[C@H](NC(=O)CCCCCCCCCCCCCCCCC(=O)O)C(=O)O)NC(=O)[C@H](C)NC(=O)[C@H](C)NC(=O)[C@H](CCC(N)=O)NC(=O)CNC(=O)[C@H](CCC(=O)O)NC(=O)[C@H](CC(C)C)NC(=O)[C@H](Cc1ccc(O)cc1)NC(=O)[C@H](CO)NC(=O)[C@H](CO)NC(=O)[C@@H](NC(=O)[C@H](CC(=O)O)NC(=O)[C@H](CO)NC(=O)[C@@H](NC(=O)[C@H](Cc1ccccc1)NC(=O)[C@@H](NC(=O)CNC(=O)[C@H](CCC(=O)O)NC(=O)[C@H](C)NC(=O)[C@@H](N)Cc1c[nH]cn1)[C@@H](C)O)[C@@H](C)O)C(C)C)C(=O)N[C@@H](C)C(=O)N[C@@H](Cc1c[nH]c2ccccc12)C(=O)N[C@@H](CC(C)C)C(=O)N[C@H](C(=O)N[C@@H](CCCNC(=N)N)C(=O)NCC(=O)N[C@@H](CCCNC(=N)N)C(=O)NCC(=O)O)C(C)C`, the Activity result at Albumin was “Not Active”.

With `CCCCCCCCCCCCCCCC(=O)N[C@@H](CCC(=O)NCCCC[C@H](NC(=O)[C@H](C)NC(=O)[C@H](C)NC(=O)[C@H](CCC(N)=O)NC(=O)CNC(=O)[C@H](CCC(=O)O)NC(=O)[C@H](CC(C)C)NC(=O)[C@H](Cc1ccc(O)cc1)NC(=O)[C@H](CO)NC(=O)[C@H](CO)NC(=O)[C@@H](NC(=O)[C@H](CC(=O)O)NC(=O)[C@H](CO)NC(=O)[C@@H](NC(=O)[C@H](Cc1ccccc1)NC(=O)[C@@H](NC(=O)CNC(=O)[C@H](CCC(=O)O)NC(=O)[C@H](C)NC(=O)[C@@H](N)Cc1cnc[nH]1)[C@@H](C)O)[C@@H](C)O)C(C)C)C(=O)N[C@@H](CCC(=O)O)C(=O)N[C@@H](Cc1ccccc1)C(=O)N[C@H](C(=O)N[C@@H](C)C(=O)N[C@@H](Cc1c[nH]c2ccccc12)C(=O)N[C@@H](CC(C)C)C(=O)N[C@H](C(=O)N[C@@H](CCCNC(=N)N)C(=O)NCC(=O)N[C@@H](CCCNC(=N)N)C(=O)NCC(=O)O)C(C)C)[C@@H](C)CC)C(=O)O` [LIRAGLUTIDE], in data set [7], the clearance is 3.8 mL/h/kg. In addition, the Vd in data set [8] worked out at 0.0674 L/kg. In addition, in data set [9], the half-life was 12.4 h. In addition, the MRT in [10] was found to be 23 h. This compound also displayed a bioavailability in data set [11] of 66%.

Values taken from ChEMBL document CHEMBL3616405 (J Med Chem, 2015).
